Test results reported in PMC8524144 (International Journal of Pharmaceutics: X, 2021).

How the values were obtained:
[1] = In vitro stability of hPTH; format: physicochemical
Method in brief: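 Peptide (1.0 mg teriparatide acetate per mL in 50 mM Tris, pH 6.5, no SBTI) mixed 1:1 with enzyme-free Tris buffer and incubated at 37 °C with shaking. Samples were taken at 2, 5, 10, 15, 30 and 60 min and quenched with an equal volume of 0.5% TFA. A zero-time mix served as 100%. Peptide was measured by C18 HPLC-UV. Run in duplicate.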

pepsin = conditions: ref Werle et al. (2006); cited from earlier work
[2] = system: membrane-bound peptidases; conditions: ref Werle et al. (2006); cited from earlier work
trypsin = conditions: ref Werle et al. (2006); cited from earlier work
aminopeptidase N = conditions: ref Werle et al. (2006); cited from earlier work
elastase = conditions: ref Werle et al. (2006); cited from earlier work
chymotrypsin = conditions: ref Werle et al. (2006); cited from earlier work
[3] = SBTI at the levels found in the tested formulations; ref Hernández-Ledesma and Hsieh, 2017; Burshtein et al. 2018b; cited from earlier work
[4] = 50 mM Tris buffer without protease, pH 6.5

remaining at 0.25 h, 0.5 mg/mL [1, 4] [%]	remaining at 0.5 h, 0.5 mg/mL [1, 4] [%]	remaining at 1 h, 0.5 mg/mL [1, 4] [%]	stability of hPTH(1–34) alone ([1]; no protease, no SBTI, 50 mM Tris buffer pH 6.5, 37 °C, HPLC-UV, n = 2)	Molecule	degradation by GIT protease pepsin (pepsin)	effect of membrane-bound peptidases on the degradation of hPTH(1–34) [2]	degradation by GIT protease trypsin (trypsin)	effect of aminopeptidase N on the degradation of hPTH(1–34) (aminopeptidase N)	effect of elastase on the degradation of hPTH(1–34) (elastase)	degradation by GIT protease chymotrypsin (chymotrypsin)	tolerability in human trials [3]
100	100	100	stable for at least one hour	CC[C@H](C)[C@H](NC(=O)[C@H](CCC(=O)O)NC(=O)[C@H](CO)NC(=O)[C@@H](NC(=O)[C@@H](N)CO)C(C)C)C(=O)N[C@@H](CCC(N)=O)C(=O)N[C@@H](CC(C)C)C(=O)N[C@@H](CCSC)C(=O)N[C@@H](Cc1cnc[nH]1)C(=O)N[C@@H](CC(N)=O)C(=O)N[C@@H](CC(C)C)C(=O)NCC(=O)N[C@@H](CCCCN)C(=O)N[C@@H](Cc1cnc[nH]1)C(=O)N[C@@H](CC(C)C)C(=O)N[C@@H](CC(N)=O)C(=O)N[C@@H](CO)C(=O)N[C@@H](CCSC)C(=O)N[C@@H](CCC(=O)O)C(=O)N[C@@H](CCCN=C(N)N)C(=O)N[C@H](C(=O)N[C@@H](CCC(=O)O)C(=O)N[C@@H](Cc1c[nH]c2ccccc12)C(=O)N[C@@H](CC(C)C)C(=O)N[C@@H](CCCN=C(N)N)C(=O)N[C@@H](CCCCN)C(=O)N[C@@H](CCCCN)C(=O)N[C@@H](CC(C)C)C(=O)N[C@@H](CCC(N)=O)C(=O)N[C@@H](CC(=O)O)C(=O)N[C@H](C(=O)N[C@@H](Cc1cnc[nH]1)C(=O)N[C@@H](CC(N)=O)C(=O)N[C@@H](Cc1ccccc1)C(=O)O)C(C)C)C(C)C [hPTH(1–34), teriparatide]	rapidly degraded	very limited effect	rapidly degraded	very limited effect	very limited effect	rapidly degraded	
				soybean trypsin inhibitor [SBTI]							well tolerated
